Assay results taken from ChEMBL document CHEMBL5136962, “Synthesis and immunological evaluation of N-acyl modified Globo H derivatives as anticancer vaccine candidates” (RSC Med Chem, 2021).
Calls of active or inactive are those of the source.

What was measured:
[1] = test system: MCF7; experiment: Induction of complement-dependent cytotoxicity against human MCF7 cells assessed as increase in cell lysis using mouse sera induced by compound immunization and 14 days post fourth vaccination measured after 1 hr by LDH release assay; type: functional, cell-based; settings: time 14.0 day
Summary of the method: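 Complement-dependent cytotoxicity on MCF-7 cells used pooled sera collected after the 4th vaccination, diluted 1:10. Percent lysis was read by LDH release, with three wells per measurement. Values are mean ± SEM of three independent experiments, compared by one-way ANOVA.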

[2] = test system: Mus musculus; experiment: (§1) Induction of antigen-specific immunogenicity in pathogen free Balb/c mouse assessed as increase in IgG1 antibody titer production against native Globo H antigen at 2 ug, IM administered 4 times at biweekly interval measured 14 days post fourth vaccination in presence of 2 ug glycolipid adjuvant C34 by ELISA; type: functional, organism-based; settings: dose 2.0 µg, time 14.0 day
Summary of the method: (§2)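 Six female Balb/c mice per group received CRM197 glycoconjugate (2 μg carbohydrate antigen) with C34 adjuvant (2 μg) intramuscularly, four times at two-week intervals. Pooled group sera were tested for IgG subclasses by ELISA on plates coated with the unmodified Globo H–BSA conjugate (G0-BSA).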

[3] = test system: Mus musculus; experiment: as §1, with “13” for “14”, “third” for “fourth”; type: functional, organism-based; settings: dose 2.0 µg, time 13.0 day; summary of the method: as §2
[4] = test system: Mus musculus; experiment: as §1, with “modified” for “native”; type: functional, organism-based; settings: dose 2.0 µg, time 14.0 day
[5] = test system: Globohexaosylceramide; experiment: Binding affinity to globo H antigen in human MCF7 cells using mouse sera induced by compound immunization and 14 days post fourth vaccination measured after 30 mins by FITC-conjugated antibody based flow cytometry; type: cell-based; settings: time 14.0 day
Summary of the method: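 Immune sera from vaccinated mice were incubated with Globo H-positive MCF-7 human breast cancer cells. Binding of serum antibodies to the cells was measured by flow cytometry.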

Measured: Activity

C[C@@H]1O[C@@H](O[C@H]2[C@H](O[C@H]3[C@@H](O)[C@@H](CO)O[C@@H](O[C@H]4[C@@H](O)[C@@H](CO)O[C@H](O[C@@H]5[C@H](O)[C@@H](O)[C@H](O[C@H]6[C@H](O)[C@@H](O)[C@H](OCCCCCN)O[C@@H]6CO)O[C@@H]5CO)[C@@H]4O)[C@@H]3NC(=O)C(F)(F)F)O[C@H](CO)[C@H](O)[C@@H]2O)[C@@H](O)[C@H](O)[C@@H]1O
active: [1] | [2] | [3] | [4] | [5]

CC(=O)N[C@H]1[C@H](O[C@H]2[C@@H](O)[C@@H](CO)O[C@H](O[C@@H]3[C@H](O)[C@@H](O)[C@H](O[C@H]4[C@H](O)[C@@H](O)[C@H](OCCCCCN)O[C@@H]4CO)O[C@@H]3CO)[C@@H]2O)O[C@H](CO)[C@H](O)[C@@H]1O[C@@H]1O[C@H](CO)[C@H](O)[C@H](O)[C@H]1O[C@@H]1O[C@@H](C)[C@@H](O)[C@@H](O)[C@@H]1O
active: [2] | [3] | [4] | [5]

C[C@@H]1O[C@@H](O[C@H]2[C@H](O[C@H]3[C@@H](O)[C@@H](CO)O[C@@H](O[C@H]4[C@@H](O)[C@@H](CO)O[C@H](O[C@@H]5[C@H](O)[C@@H](O)[C@H](O[C@H]6[C@H](O)[C@@H](O)[C@H](OCCCCCN)O[C@@H]6CO)O[C@@H]5CO)[C@@H]4O)[C@@H]3NC(=O)C(F)F)O[C@H](CO)[C@H](O)[C@@H]2O)[C@@H](O)[C@H](O)[C@@H]1O
active: [1] | [2] | [3] | [4] | [5]
